From ChEMBL document CHEMBL1155883, “5-Alkyl-6-benzyl-2-(2-oxo-2-phenylethylsulfanyl)pyrimidin-4(3H)-ones, a series of anti-HIV-1 agents of the dihydro-alkoxy-benzyl-oxopyrimidine family with peculiar structure-activity relationship profile” (J Med Chem, 2008)
pEC50: −log10 of the molar value.

Columns and labels:
[1] = tested on: Human immunodeficiency virus 1; test: Antiviral activity against HIV1 isolates with reverse transcriptase Y181C mutation in human MT4 cells assessed as inhibition of virus-induced cytopathogenicity by MTT assay; type: functional, organism-based; details: Human immunodeficiency virus 1, MT4
How it was run: (§1)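 MT-4 lymphoid cells infected with HIV-1 carrying RT K103N, Y181C or Y188L, in the presence of different drug concentrations. Viable cells counted at day 5 postinfection by MTT colorimetric assay. EC50 is the concentration that inhibits 50% of the HIV-induced cytopathic effect.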

[2] = tested on: Human immunodeficiency virus 1; test: Antiviral activity against HIV1 isolates with reverse transcriptase Y188L mutation in human MT4 cells assessed as inhibition of virus-induced cytopathogenicity by MTT assay; type: functional, organism-based; details: Human immunodeficiency virus 1, MT4; how it was run: as §1
[3] = tested on: Human immunodeficiency virus 1; test: Antiviral activity against HIV1 NL4-3 in human MT4 cells assessed as inhibition of virus-induced cytopathogenicity by MTT assay; type: functional, organism-based; details: Human immunodeficiency virus 1, NL4-3, MT4
How it was run: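 MT-4 lymphoid cells infected with wild-type HIV-1 NL4-3 in the presence of a range of compound concentrations. Viable cells were counted by MTT colorimetric read-out at day 5 post-infection. EC50 is the concentration giving 50% protection from virus-induced cytopathic effect. Means ± SD from at least two or three experiments.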

[4] = tested on: Human immunodeficiency virus 1; test: Resistance index, ratio of ID50 for reverse transcriptase Y181I mutant to IC50 for wild-type HIV1 reverse transcriptase
How it was run: (§2)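 Recombinant wt and K103N, L100I or Y181I HIV-1 RT (>95% pure), 2-4 nM. RNA-dependent DNA polymerase assay on 0.5 µg poly(rA)/oligo(dT) 10:1 (0.3 µM 3'-OH ends) with 10 µM [3H]-dTTP and 8% final DMSO. Aliquots taken every 2 min. Inhibitor range 0.2-5× ID50, fitted to a noncompetitive model. Fold resistance is mutant ID50 divided by wt ID50.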

[5] = tested on: Human immunodeficiency virus 1; test: Antiviral activity against HIV1 isolates with reverse transcriptase K103N mutation in human MT4 cells assessed as inhibition of virus-induced cytopathogenicity by MTT assay; type: functional, organism-based; details: Human immunodeficiency virus 1, MT4; how it was run: as §1
[6] = tested on: Human immunodeficiency virus 1; test: Resistance index, ratio of ID50 for reverse transcriptase L100I mutant to IC50 for wild-type HIV1 reverse transcriptase; how it was run: as §2
[7] = tested on: Human immunodeficiency virus type 1 reverse transcriptase (Human immunodeficiency virus 1), Q72547 [Y181I]
[8] = tested on: Human immunodeficiency virus 1; test: Resistance index, ratio of ID50 for reverse transcriptase K103N mutant to IC50 for wild-type HIV1 sreverse transcriptase; how it was run: as §2
[9] = tested on: Human immunodeficiency virus type 1 reverse transcriptase (Human immunodeficiency virus 1), Q72547 [K103N]
[10] = Selectivity index, ratio of CC50 for human MT4 cells to EC50 for HIV1 NL4-3; type: toxicity, cell-based; details: read-out: Ratio CC50/EC50
How it was run: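 Computed as CC50/EC50. CC50 comes from MTT viability of mock-infected MT-4 cells and EC50 from MTT protection of NL4-3-infected MT-4 cells, both read at day 5.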

[11] = Cytotoxicity against human MT4 cells by MTT assay; type: cell-based
How it was run: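 Mock-infected MT-4 cells were exposed to a range of compound concentrations. Viability was read by MTT at day 5. CC50 is the concentration that kills 50% of uninfected cells. The top concentration was limited by compound precipitation in culture medium. Means ± SD from at least two or three experiments.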

[12] = tested on: Human immunodeficiency virus type 1 reverse transcriptase (Human immunodeficiency virus 1), Q72547 [L100I]
[13] = target: Human immunodeficiency virus type 1 reverse transcriptase (Human immunodeficiency virus 1) (UniProt Q72547)
[14] = tested on: Human immunodeficiency virus 1; test: Resistance index, ratio of EC50 for drug-resistant HIV1 isolate with reverse transcriptase Y181C mutation to EC50 for wild type HIV1 NL4-3; type: functional
How it was run: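 Fold resistance is the EC50 against the K103N, Y181C or Y188L mutant strain divided by the EC50 against wt NL4-3. Each EC50 is from MT-4 cells infected in the presence of different drug concentrations, with viability read by MTT at day 5 postinfection.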

O=C(CSc1nc(Cc2c(F)cccc2Cl)cc(=O)[nH]1)c1ccccc1
pEC50 [1]: < 4.89
pEC50 [2]: < 4.89
pEC50 [3]: 5.90
Ratio [4]: 200
pEC50 [5]: < 4.89
Ratio [6]: 750
ID50 [7]: 0.4 µM
Ratio [8]: 1000
ID50 [9]: 2 µM
selectivity ratio [10]: > 10
CC50 [11]: > 13 µM
ID50 [12]: 1.5 µM
ID50 [13]: 0.002 µM

O=C(CSc1nc(Cc2c(F)cccc2Cl)cc(=O)[nH]1)c1ccc(F)cc1
pEC50 [1]: 4.86
Ratio EC50 [14]: 48
pEC50 [2]: < 4.21
pEC50 [3]: 6.54
Ratio [4]: 10
pEC50 [5]: < 4.21
ID50 [7]: 9.2 µM
Ratio [8]: 22
ID50 [9]: 20.7 µM
selectivity ratio [10]: > 210
CC50 [11]: > 61 µM
ID50 [12]: > 40 µM
ID50 [13]: 0.93 µM

Cc1c(Cc2c(F)cccc2F)nc(SC(C)C)[nH]c1=O
pEC50 [3]: 8.22
selectivity ratio [10]: > 12800
CC50 [11]: > 77 µM

Cc1c(Cc2c(F)cccc2F)nc(SCc2ccncc2)[nH]c1=O
pEC50 [3]: 7.22
selectivity ratio [10]: > 1170
CC50 [11]: > 70 µM

CC(C)Sc1nc(Cc2c(F)cccc2F)cc(=O)[nH]1
pEC50 [3]: 7.77
selectivity ratio [10]: > 4940
CC50 [11]: > 84 µM

CC(C)c1c(Cc2c(Cl)cccc2Cl)nc(SCC(=O)c2ccc(F)cc2)[nH]c1=O
pEC50 [1]: < 4.27
pEC50 [2]: < 4.27
pEC50 [3]: 7.19
Ratio [4]: 1530
pEC50 [5]: < 4.27
ID50 [7]: 30.6 µM
selectivity ratio [10]: > 844
CC50 [11]: > 54 µM
ID50 [13]: 0.02 µM

O=c1cc(Cc2c(F)cccc2F)nc(Sc2ccccc2)[nH]1
pEC50 [3]: 5.85
selectivity ratio [10]: > 54
CC50 [11]: > 76 µM

COc1ccc(C(=O)CSc2nc(Cc3c(F)cccc3Cl)cc(=O)[nH]2)cc1
pEC50 [1]: < 4.92
pEC50 [2]: < 4.92
pEC50 [3]: 5.81
pEC50 [5]: < 4.92
Ratio [6]: 36
ID50 [7]: > 40 µM
Ratio [8]: 243
ID50 [9]: 3.4 µM
selectivity ratio [10]: > 8
CC50 [11]: > 12 µM
ID50 [12]: 0.5 µM
ID50 [13]: 0.014 µM

Cc1ccc(CSc2nc(Cc3c(F)cccc3F)c(C)c(=O)[nH]2)c(C)c1
pEC50 [3]: 6.40
selectivity ratio [10]: > 162
CC50 [11]: > 65 µM

O=C(CSc1nc(Cc2c(F)cccc2F)cc(=O)[nH]1)c1ccc(Cl)cc1
pEC50 [3]: 5.01
selectivity ratio [10]: > 6
CC50 [11]: > 61 µM

COc1ccc(C(=O)CSc2nc(Cc3c(Cl)cccc3Cl)cc(=O)[nH]2)cc1
pEC50 [1]: < 4.96
pEC50 [2]: < 4.96
pEC50 [3]: 5.91
Ratio [4]: 2
pEC50 [5]: < 4.96
ID50 [7]: 0.11 µM
Ratio [8]: 694
ID50 [9]: 37.5 µM
selectivity ratio [10]: > 9
CC50 [11]: > 11 µM
ID50 [12]: > 40 µM
ID50 [13]: 0.054 µM

Cc1c(Cc2c(F)cccc2F)nc(SCc2ccccc2)[nH]c1=O
pEC50 [3]: 6.89
selectivity ratio [10]: > 538
CC50 [11]: > 70 µM

COc1ccc(C(=O)CSc2nc(Cc3c(Cl)cccc3Cl)c(C(C)C)c(=O)[nH]2)cc1
pEC50 [1]: 6.64
Ratio EC50 [14]: 575
pEC50 [2]: < 4.85
pEC50 [3]: 9.40
Ratio [4]: 1220
pEC50 [5]: < 4.85
ID50 [7]: 17.1 µM
ID50 [9]: > 40 µM
selectivity ratio [10]: > 35000
CC50 [11]: > 14 µM
ID50 [12]: > 40 µM
ID50 [13]: 0.014 µM

COc1ccc(C(=O)CSc2nc(Cc3c(F)cccc3F)c(C)c(=O)[nH]2)cc1
pEC50 [1]: 6.19
Ratio EC50 [14]: 13
pEC50 [2]: < 4.22
pEC50 [3]: 7.32
Ratio [4]: 4
pEC50 [5]: < 4.22
ID50 [7]: 1.17 µM
Ratio [8]: 87
ID50 [9]: 22.7 µM
selectivity ratio [10]: > 1250
CC50 [11]: > 60 µM
ID50 [12]: > 40 µM
ID50 [13]: 0.26 µM

O=c1cc(Cc2c(F)cccc2F)nc(SCc2c(F)cccc2F)[nH]1
pEC50 [3]: 6.00
selectivity ratio [10]: > 66
CC50 [11]: > 66 µM

Cc1c(Cc2c(F)cccc2F)nc(SCc2ccc([N+](=O)[O-])cc2)[nH]c1=O
pEC50 [3]: 5.92
selectivity ratio [10]: > 31
CC50 [11]: > 37 µM

CC(C)c1c(Cc2c(F)cccc2Cl)nc(SCC(=O)c2ccc(F)cc2)[nH]c1=O
pEC50 [1]: 6.25
Ratio EC50 [14]: 140
pEC50 [2]: < 4.26
pEC50 [3]: 8.40
pEC50 [5]: < 4.25
ID50 [7]: > 40 µM
Ratio [8]: 1670
ID50 [9]: 40 µM
selectivity ratio [10]: > 14000
CC50 [11]: > 56 µM
ID50 [13]: 0.024 µM

O=C1Nc2ccc(Cl)cc2[C@@](C#CC2CC2)(C(F)(F)F)O1 [EFAVIRENZ]
pEC50 [1]: 7.36
pEC50 [3]: 8.15
pEC50 [5]: 6.41
CC50 [11]: > 3 µM

CCc1c(Cc2c(F)cccc2F)nc(SCC(=O)c2ccc(OC)cc2)[nH]c1=O
pEC50 [1]: 6.60
Ratio EC50 [14]: 28
pEC50 [2]: < 4.24
pEC50 [3]: 8.05
Ratio [4]: 19
pEC50 [5]: < 4.24
ID50 [7]: 0.58 µM
Ratio [8]: 110
ID50 [9]: 3.41 µM
selectivity ratio [10]: > 6440
CC50 [11]: > 58 µM
ID50 [12]: > 40 µM
ID50 [13]: 0.031 µM

COc1ccc(C(=O)CSc2nc(Cc3c(F)cccc3Cl)c(C(C)C)c(=O)[nH]2)cc1
pEC50 [1]: 6.80
Ratio EC50 [14]: 160
pEC50 [2]: < 4.96
pEC50 [3]: 9.00
pEC50 [5]: < 4.96
ID50 [7]: > 40 µM
ID50 [9]: > 40 µM
selectivity ratio [10]: > 11000
CC50 [11]: > 11 µM
ID50 [12]: > 40 µM
ID50 [13]: 0.0007 µM

O=C(CSc1nc(Cc2c(F)cccc2F)cc(=O)[nH]1)c1ccccc1
pEC50 [3]: 6.00
selectivity ratio [10]: > 67
CC50 [11]: > 67 µM

O=c1cc(Cc2c(F)cccc2F)nc(SCc2ccccc2)[nH]1
pEC50 [3]: 7.00
selectivity ratio [10]: > 730
CC50 [11]: > 73 µM

Cc1c(Cc2c(F)cccc2F)nc(SCc2cccnc2)[nH]c1=O
pEC50 [3]: 5.23
selectivity ratio [10]: > 12
CC50 [11]: > 70 µM

Cc1c(Cc2c(Cl)cccc2Cl)nc(SCC(=O)c2ccc(F)cc2)[nH]c1=O
pEC50 [1]: < 4.24
pEC50 [2]: < 4.24
pEC50 [3]: 7.34
Ratio [4]: 4
pEC50 [5]: < 4.24
Ratio [6]: 56
ID50 [7]: 0.8 µM
ID50 [9]: > 40 µM
selectivity ratio [10]: > 1240
CC50 [11]: > 57 µM
ID50 [12]: 10.7 µM
ID50 [13]: 0.19 µM

COc1ccc(C(=O)CSc2nc(Cc3cccc4ccccc34)c(C(C)C)c(=O)[nH]2)cc1
pEC50 [3]: 7.52
selectivity ratio [10]: 6770
CC50 [11]: 203 µM

O=C(CSc1nc(Cc2c(F)cccc2F)cc(=O)[nH]1)c1ccc([N+](=O)[O-])cc1
pEC50 [3]: 5.08
selectivity ratio [10]: > 3
CC50 [11]: 22 µM

CC(=O)CSc1nc(Cc2c(F)cccc2F)cc(=O)[nH]1
pEC50 [3]: 5.51
selectivity ratio [10]: > 26
CC50 [11]: > 81 µM

COc1ccc(C(=O)CSc2nc(Cc3c(Cl)cccc3Cl)c(C)c(=O)[nH]2)cc1
pEC50 [1]: 5.92
Ratio EC50 [14]: 18
pEC50 [2]: < 4.25
pEC50 [3]: 7.17
Ratio [4]: 5
pEC50 [5]: < 4.25
ID50 [7]: 0.46 µM
ID50 [9]: > 40 µM
selectivity ratio [10]: > 836
CC50 [11]: > 56 µM
ID50 [12]: > 40 µM
ID50 [13]: 0.094 µM

O=c1cc(Cc2c(F)cccc2F)nc(SCCc2ccccc2)[nH]1
pEC50 [3]: 6.52
selectivity ratio [10]: > 233
CC50 [11]: > 70 µM

Cc1cc(C)cc(CSc2nc(Cc3c(F)cccc3F)c(C)c(=O)[nH]2)c1
pEC50 [3]: 4.85
selectivity ratio [10]: > 5
CC50 [11]: > 65 µM

Cc1c(Cc2c(F)cccc2F)nc(SCc2ccccn2)[nH]c1=O
pEC50 [3]: 5.00
selectivity ratio [10]: > 7
CC50 [11]: > 70 µM

O=c1cc(Cc2c(F)cccc2F)nc(SCCCc2ccccc2)[nH]1
pEC50 [3]: 6.70
selectivity ratio [10]: 160
CC50 [11]: 32 µM
